Assay results taken from PMC4944921 (Drug Design, Development and Therapy, 2016).
Each block holds one compound with its values, some of them ahead of it.

Assays:
[1] = tested on: TJ proteins (occludin, claudin-1, F-actin) in Calu-3 cells; assay: Immunofluorescence microscopy of tight junction proteins in Calu-3 cells; assay type: cell-based, human; settings: 3 hours treatment, vs control group
In short: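 Calu-3 monolayers on collagen-coated 0.4 μm PET Transwell membranes were exposed to test compounds in medium for 3 h. Cells were fixed in cold 4% paraformaldehyde for 30 min and blocked with goat serum for 1 h. Anti-occludin or anti-claudin-1 (1:100, 4°C overnight) was detected with TRITC anti-rabbit or FITC anti-mouse IgG. F-actin was stained with phalloidin (1:150, RT, 30 min) and nuclei with DAPI. Relative AOD = (IntDen/Area) as % of control; three experiments; Dunnett test.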

Calu-3 cells [2] = assay: MTT cytotoxicity assay in Calu-3 cells; assay type: cell-based, human; settings: comparison of the three compounds
In short: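 Calu-3 cells were seeded at 1×10^5 cells/mL in 96-well plates and grown for 48 h at 37°C in 5% CO2. They were then exposed to test compounds at various concentrations for 48 h. MTT (5 mg/mL stock in PBS) was added for 4 h at 37°C, formazan was dissolved in DMSO, and A490 was read. Viability (%) = (Asample−Ablank)/(Acontrol−Ablank)×100, from the mean of five measurements.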

[3] = tested on: abdominal skin of Rana catesbeiana; settings: menthol 5 mg/mL with puerarin, compared with puerarin alone group; cited from earlier work
Calu-3 cell monolayer = assay: Puerarin bidirectional transport across Calu-3 cell monolayers; assay type: in vitro ADME, human
In short: (§1)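 Calu-3 cells (passages 5–10) were grown on collagen-coated PET Transwells, switched to air-interface culture from day 5 and used once TEER exceeded 500 Ω cm2. Monolayers were HBSS-washed and equilibrated for 30 min at 37°C. Drug was placed apically (A→B) or basolaterally (B→A), with shaking at 37°C. Receiver samples were taken at 30–180 min for HPLC-UV at 250 nm (C18; methanol:1% acetate 37:63). Papp was normalised to donor concentration and membrane area; ER = Papp(B→A)/Papp(A→B); n=3.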

[4] = as above; assay type: in vitro ADME, human; settings: human
In short: as §1

Calu-3 cells [5] = assay: TEER change of Calu-3 monolayers after exposure to compounds; assay type: cell-based, human; settings: A→B and B→A, 30-180 minutes, vs control group
In short: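 Monolayers with TEER above 500 Ω cm2 received drug solution on the apical side (HBSS basolateral) or on the basolateral side (HBSS apical). Untreated monolayers served as control. TEER was read with chopstick electrodes and an epithelial volt–ohm meter at 30, 60, 90, 120, 150 and 180 min. Values are expressed relative to pre-experiment TEER (100%) and compared with control by one-way ANOVA and Dunnett test (P<0.05); three experiments, mean ± SD.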

[6] = cited from earlier work

Structure (SMILES): C[C@@]12C[C@@]3(O)O[C@@H](O1)[C@]1(COC(=O)c4ccccc4)[C@H]3C[C@@]12O[C@@H]1O[C@H](CO)[C@@H](O)[C@H](O)[C@H]1O [paeoniflorin]
- relative AOD of occludin, claudin-1, and F-actin [1]: did not significantly differ

Structure (SMILES): CC1CCC(C(C)C)C(O)C1 (centres unmarked) [menthol]
- relative toxicity to Calu-3 cells (Calu-3 cells [2]): most toxic
- Papp value of puerarin [3]: significantly higher
- relative AOD of occludin, claudin-1, and F-actin [1]: decreased significantly

- ER (B→A/A→B) (Calu-3 cell monolayer; puerarin 60 μg/mL + menthol 15 μg/mL): 1.065±0.116
- ER (B→A/A→B) (Calu-3 cell monolayer; puerarin 60 μg/mL + menthol 30 μg/mL): 1.100±0.060
- ER (B→A/A→B) (Calu-3 cell monolayer; puerarin 60 μg/mL + menthol 60 μg/mL): 1.157±0.088
- ER (B→A/A→B) (Calu-3 cell monolayer; puerarin 60 μg/mL + paeoniflorin 12 μg/mL): 1.002±0.039
- ER (B→A/A→B) (Calu-3 cell monolayer; puerarin 60 μg/mL + paeoniflorin 12 μg/mL + menthol 15 μg/mL): 0.999±0.150
- ER (B→A/A→B) (Calu-3 cell monolayer; puerarin 60 μg/mL + paeoniflorin 24 μg/mL): 1.018±0.065
- ER (B→A/A→B) (Calu-3 cell monolayer; puerarin 60 μg/mL + paeoniflorin 24 μg/mL + menthol 30 μg/mL): 1.228±0.157
- ER (B→A/A→B) (Calu-3 cell monolayer; puerarin 60 μg/mL + paeoniflorin 48 μg/mL): 1.049±0.027
- ER (B→A/A→B) (Calu-3 cell monolayer; puerarin 60 μg/mL + paeoniflorin 48 μg/mL + menthol 60 μg/mL): 1.091±0.048
- ER (B→A/A→B) (Calu-3 cell monolayer; puerarin 120 μg/mL alone): 1.023±0.070
- efflux ratio (ER) (Calu-3 cell monolayer; puerarin alone, each concentration 30, 60, 120 μg/mL): ~ 1
- Papp at 180 min [4]: < 1.5 ×10⁻⁶ cm/s
- efflux ratio at 180 min, 30 μg/mL ([4]; ER (B→A/A→B), puerarin 30 μg/mL alone): 0.963 ± 0.065
- efflux ratio at 180 min, 60 μg/mL ([4]; ER (B→A/A→B), puerarin 60 μg/mL alone): 1.01 ± 0.032
- Papp A→B at 180 min, 30 μg/mL ([4]; Papp (A→B), puerarin 30 μg/mL alone): 1.22 ± 0.027 ×10⁻⁶ cm/s
- Papp A→B at 180 min, 60 μg/mL ([4]; Papp (A→B), puerarin 60 μg/mL + menthol 15 μg/mL): 1.28 ± 0.084 ×10⁻⁶ cm/s
- Papp A→B at 180 min, 60 μg/mL ([4]; Papp (A→B), puerarin 60 μg/mL + menthol 30 μg/mL): 1.64 ± 0.058 ×10⁻⁶ cm/s
- Papp A→B at 180 min, 60 μg/mL ([4]; Papp (A→B), puerarin 60 μg/mL + menthol 60 μg/mL): 1.79 ± 0.087 ×10⁻⁶ cm/s
- Papp A→B at 180 min, 60 μg/mL ([4]; Papp (A→B), puerarin 60 μg/mL + paeoniflorin 12 μg/mL): 1.24 ± 0.027 ×10⁻⁶ cm/s
- Papp A→B at 180 min, 60 μg/mL ([4]; Papp (A→B), puerarin 60 μg/mL + paeoniflorin 12 μg/mL + menthol 15 μg/mL): 1.3 ± 0.15 ×10⁻⁶ cm/s
- Papp A→B at 180 min, 60 μg/mL ([4]; Papp (A→B), puerarin 60 μg/mL + paeoniflorin 24 μg/mL): 1.23 ± 0.054 ×10⁻⁶ cm/s
- Papp A→B at 180 min, 60 μg/mL ([4]; Papp (A→B), puerarin 60 μg/mL + paeoniflorin 24 μg/mL + menthol 30 μg/mL): 1.56 ± 0.143 ×10⁻⁶ cm/s
- Papp A→B at 180 min, 60 μg/mL ([4]; Papp (A→B), puerarin 60 μg/mL + paeoniflorin 48 μg/mL): 1.23 ± 0.025 ×10⁻⁶ cm/s
- Papp A→B at 180 min, 60 μg/mL ([4]; Papp (A→B), puerarin 60 μg/mL + paeoniflorin 48 μg/mL + menthol 60 μg/mL): 1.96 ± 0.067 ×10⁻⁶ cm/s
- Papp A→B at 180 min, 60 μg/mL ([4]; Papp (A→B), puerarin 60 μg/mL alone): 1.23 ± 0.039 ×10⁻⁶ cm/s
- Papp A→B at 180 min, 120 μg/mL ([4]; Papp (A→B), puerarin 120 μg/mL alone): 1.24 ± 0.053 ×10⁻⁶ cm/s
- Papp A→B at 180 min ([4]; Papp (A→B), puerarin alone, span over 30, 60 and 120 μg/mL): 1.22 to 1.24 ×10⁻⁶ cm/s
- Papp B→A at 180 min, 30 μg/mL ([4]; Papp (B→A), puerarin 30 μg/mL alone): 1.17 ± 0.053 ×10⁻⁶ cm/s
- Papp B→A at 180 min, 60 μg/mL ([4]; Papp (B→A), puerarin 60 μg/mL + menthol 15 μg/mL): 1.36 ± 0.083 ×10⁻⁶ cm/s
- Papp B→A at 180 min, 60 μg/mL ([4]; Papp (B→A), puerarin 60 μg/mL + menthol 30 μg/mL): 1.8 ± 0.111 ×10⁻⁶ cm/s
- Papp B→A at 180 min, 60 μg/mL ([4]; Papp (B→A), puerarin 60 μg/mL + menthol 60 μg/mL): 2.07 ± 0.151 ×10⁻⁶ cm/s
- Papp B→A at 180 min, 60 μg/mL ([4]; Papp (B→A), puerarin 60 μg/mL + paeoniflorin 12 μg/mL): 1.24 ± 0.037 ×10⁻⁶ cm/s
- Papp B→A at 180 min, 60 μg/mL ([4]; Papp (B→A), puerarin 60 μg/mL + paeoniflorin 12 μg/mL + menthol 15 μg/mL): 1.29 ± 0.067 ×10⁻⁶ cm/s
- Papp B→A at 180 min, 60 μg/mL ([4]; Papp (B→A), puerarin 60 μg/mL + paeoniflorin 24 μg/mL): 1.25 ± 0.032 ×10⁻⁶ cm/s
- Papp B→A at 180 min, 60 μg/mL ([4]; Papp (B→A), puerarin 60 μg/mL + paeoniflorin 24 μg/mL + menthol 30 μg/mL): 1.91 ± 0.254 ×10⁻⁶ cm/s
- Papp B→A at 180 min, 60 μg/mL ([4]; Papp (B→A), puerarin 60 μg/mL + paeoniflorin 48 μg/mL): 1.29 ± 0.035 ×10⁻⁶ cm/s
- Papp B→A at 180 min, 60 μg/mL ([4]; Papp (B→A), puerarin 60 μg/mL + paeoniflorin 48 μg/mL + menthol 60 μg/mL): 2.14 ± 0.13 ×10⁻⁶ cm/s
- Papp B→A at 180 min, 60 μg/mL ([4]; Papp (B→A), puerarin 60 μg/mL alone): 1.24 ± 0.055 ×10⁻⁶ cm/s
- Papp B→A at 180 min, 120 μg/mL ([4]; Papp (B→A), puerarin 120 μg/mL alone): 1.27 ± 0.104 ×10⁻⁶ cm/s
- Papp B→A at 180 min ([4]; Papp (B→A), puerarin alone, span over 30, 60 and 120 μg/mL): 1.17 to 1.27 ×10⁻⁶ cm/s
- efflux ratio at 180 min ([4]; efflux ratio (ER), puerarin alone, each concentration 30, 60, 120 μg/mL): < 1.5
Structure (SMILES): O=c1c(-c2ccc(O)cc2)coc2c([C@@H]3O[C@H](CO)[C@@H](O)[C@H](O)[C@H]3O)c(O)ccc12 [puerarin]
- relative toxicity to Calu-3 cells (Calu-3 cells [2]): safer and less irritating than paeoniflorin
- trend of TEER change (Calu-3 cells [5]): no difference from the control group
- relative AOD of occludin, claudin-1, and F-actin [1]: did not significantly differ
- AUC0−∞ (plasma) ([6]; Tongqiaosanyu, caudal vein injection, rats): 787.99±70.44 mg⋅min⋅L^−1
- AUC0–∞ (plasma) ([6]; Tongqiaosanyu, nasal administration, rats): 376.56±93.93 mg⋅min⋅L^−1
- brain drug targeting index ([6]; intranasal administration): 2.70
- brain targeting coefficient (Re) ([6]; intranasal administration): 132.25%
- absolute bioavailability ([6]; nasal administration): 47.78%
